In ChEMBL document CHEMBL5344483, “Design and synthesis of novel chloropyridazine hybrids as promising anticancer agents acting by apoptosis induction and PARP-1 inhibition through a molecular hybridization strategy” (RSC Med Chem, 2024):
pIC50: −log10 of the molar value. The source made the active and inactive calls. No cut-off for these calls is given here.

Key:
HNO 97 cell line [1] = experiment: Induction of apoptosis in human HNO97 cells assessed as measuring fold decrease in CK 18 protein expression level by sandwiched immunoassay relative to control; assay type: functional
In short: (§1)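 Sandwich ELISA on antibody-precoated wells. Sample incubated 1 h at 37 °C, then biotin-conjugated detection antibody 1 h at 37 °C, then avidin-HRP 30 min at 37 °C, with washes between steps. TMB substrate 10–20 min at 37 °C in the dark, stopped with sulphuric acid, read at 450 nm. Duplicate readings, zero-standard subtracted, quantified against a 7-point standard curve.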

A-375 = experiment: Anticancer activity against human A-375 cells assessed as growth inhibition at 100 microg/mL by SRB assay relative to control; assay type: functional; conditions: read-out: GI
In short: (§2)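 Cells seeded at 3×10^3 per well and allowed to attach for 24 h. Treated with 100 µg/mL compound for 48 h, triplicate wells, with a 1% v/v DMSO vehicle control. Fixed in 20% TCA, stained with 0.4% SRB, and OD read at 570 nm. Survival fraction is treated OD/control OD.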

A549 = experiment: Anticancer activity against human A549 cells assessed as growth inhibition at 100 microg/mL by SRB assay relative to control; assay type: functional; conditions: read-out: GI; in short: as §2
HNO 97 cell line [2] = experiment: Induction of cell cycle arrest in human HNO97 cells assessed as cell population at S phase by flow cytometry (reference value: 34.27%); assay type: functional
Huh-7 = experiment: Anticancer activity against human Huh-7 cells assessed as growth inhibition at 100 microg/mL by SRB assay relative to control; assay type: functional; conditions: read-out: GI; in short: as §2
NCI-H460 = experiment: Anticancer activity against human NCI-H460 cells assessed as growth inhibition at 100 microg/mL by SRB assay relative to control; assay type: functional; conditions: read-out: GI; in short: as §2
HNO 97 cell line [3] = experiment: Anticancer activity against human HNO97 cells assessed as growth inhibition at 100 microg/mL by SRB assay relative to control; assay type: functional; conditions: read-out: GI; in short: as §2
HNO 97 cell line [4] = experiment: Induction of apoptosis in human HNO97 cells assessed as measuring fold increase in Bax protein expression level by sandwiched immunoassay relative to control; assay type: functional; in short: as §1
HNO 97 cell line [5] = experiment: Induction of cell cycle arrest in human HNO97 cells assessed as cell population at G2-M phase by flow cytometry (reference value: 2.42%); assay type: functional
MDA-MB-231 = experiment: Antiproliferative activity against human MDA-MB-231 cells assessed as reduction in cell growth by coomassie Brilliant Blue staining based analysis; assay type: functional
HNO 97 cell line [6] = experiment: Induction of apoptosis in human HNO97 cells assessed as measuring fold increase in caspase-3 protein expression level by sandwiched immunoassay relative to control; assay type: functional; in short: as §1
HNO 97 cell line [7] = experiment: Induction of cell cycle arrest in human HNO97 cells assessed as cell population at G0-G1 phase by flow cytometry (reference value: 63.31%); assay type: functional
HNO 97 cell line [8] = experiment: Induction of apoptosis in human HNO97 cells assessed as measuring fold increase in caspase-6 protein expression level by sandwiched immunoassay relative to control; assay type: functional; in short: as §1
MCF7 = experiment: Anticancer activity against human MCF7 cells assessed as growth inhibition at 100 microg/mL by SRB assay relative to control; assay type: functional; conditions: read-out: GI; in short: as §2
HCT-116 = experiment: Anticancer activity against human HCT-116 cells assessed as growth inhibition at 100 microg/mL by SRB assay relative to control; assay type: functional; conditions: read-out: GI; in short: as §2
MDA-MB-468 [9] = experiment: Anticancer activity against human MDA-MB-468 cells assessed as growth inhibition at 100 microg/mL by SRB assay relative to control; assay type: functional; conditions: read-out: GI; in short: as §2
HeLa = experiment: Anticancer activity against human HeLa cells assessed as growth inhibition at 100 microg/mL by SRB assay relative to control; assay type: functional; conditions: read-out: GI; in short: as §2
MDA-MB-468 [10] = experiment: Cytotoxicity against human MDA-MB-468 cells by SRB assay; assay type: functional, cell-based
In short: (§3)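 Cells seeded at 3×10^3 per well and allowed to attach for 24 h. Exposed to […], 12.5, 25 and 50 µg/mL for 48 h, triplicate wells per concentration, with a 1% v/v DMSO vehicle. Fixed in 20% TCA, stained with 0.4% SRB, and OD read at 570 nm. IC50 from sigmoidal dose-response fit of survival fraction (treated/control OD).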

HNO 97 cell line [11] = experiment: Induction of apoptosis in human HNO97 cells assessed as measuring fold decrease in Bcl-2 protein expression level by sandwiched immunoassay relative to control; assay type: functional; in short: as §1
SK-BR-3 = experiment: Anticancer activity against human SK-BR-3 cells assessed as growth inhibition at 100 microg/mL by SRB assay relative to control; assay type: functional; conditions: read-out: GI; in short: as §2
FaDu [12] = experiment: Cytotoxicity against human FaDu cells by SRB assay; assay type: functional, cell-based; in short: as §3
HNO 97 cell line [13] = experiment: Cytotoxicity against human HNO97 cells by SRB assay; assay type: functional, cell-based; in short: as §3
[14] = Cytotoxicity against human HSF (VGS) cells assessed as growth inhibition at 100 microg/mL by SRB assay relative to control; assay type: toxicity, cell-based; conditions: at 100 µg/mL, read-out: GI
FaDu [15] = experiment: Anticancer activity against human FaDu cells assessed as growth inhibition at 100 microg/mL by SRB assay relative to control; assay type: functional; conditions: read-out: GI; in short: as §2
HNO 97 cell line [16] = experiment: Induction of apoptosis in human HNO97 cells assessed as measuring fold increase in p53 protein expression level by sandwiched immunoassay relative to control; assay type: functional; in short: as §1
[17] = target: Poly [ADP-ribose] polymerase 1 (Homo sapiens, UniProt P09874); experiment: Inhibition of human PARP-1 in MDA-MB-231 cells assessed as accumulation of cleaved PARP-1 by immunoblot analysis; assay type: cell-based
Sequence of Poly [ADP-ribose] polymerase 1 (P09874 whole entry): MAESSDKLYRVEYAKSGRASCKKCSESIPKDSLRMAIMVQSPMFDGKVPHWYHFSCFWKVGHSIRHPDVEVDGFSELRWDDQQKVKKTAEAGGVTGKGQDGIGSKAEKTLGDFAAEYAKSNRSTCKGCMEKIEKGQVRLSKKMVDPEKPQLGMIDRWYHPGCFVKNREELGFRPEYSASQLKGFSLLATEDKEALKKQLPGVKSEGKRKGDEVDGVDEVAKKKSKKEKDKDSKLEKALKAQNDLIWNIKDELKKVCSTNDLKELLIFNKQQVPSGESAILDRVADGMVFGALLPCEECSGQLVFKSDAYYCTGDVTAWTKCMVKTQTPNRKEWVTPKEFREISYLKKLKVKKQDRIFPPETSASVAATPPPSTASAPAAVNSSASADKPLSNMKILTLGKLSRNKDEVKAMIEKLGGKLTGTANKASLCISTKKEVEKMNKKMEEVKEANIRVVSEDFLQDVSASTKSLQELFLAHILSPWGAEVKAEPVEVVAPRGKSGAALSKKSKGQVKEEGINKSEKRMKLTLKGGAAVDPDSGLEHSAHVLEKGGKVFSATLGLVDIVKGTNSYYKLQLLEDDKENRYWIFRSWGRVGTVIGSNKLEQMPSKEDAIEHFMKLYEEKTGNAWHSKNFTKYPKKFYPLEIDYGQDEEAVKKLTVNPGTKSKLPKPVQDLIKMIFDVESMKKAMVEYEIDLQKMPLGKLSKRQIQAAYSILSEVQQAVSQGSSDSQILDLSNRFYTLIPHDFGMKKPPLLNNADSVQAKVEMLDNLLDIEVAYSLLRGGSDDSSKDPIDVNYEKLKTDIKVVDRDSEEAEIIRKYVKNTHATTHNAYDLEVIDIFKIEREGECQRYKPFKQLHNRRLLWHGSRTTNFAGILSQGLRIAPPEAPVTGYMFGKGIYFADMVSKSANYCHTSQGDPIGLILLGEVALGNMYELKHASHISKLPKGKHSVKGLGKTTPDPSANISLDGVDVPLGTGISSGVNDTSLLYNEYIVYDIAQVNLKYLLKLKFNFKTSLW
In short: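 Drug-treated cells lysed and protein measured by BCA. Lysate (30 µg) separated by SDS-PAGE and transferred to PVDF. Probed with anti-PARP1 primary antibody (1:1000), then HRP-conjugated secondary (1:10,000), with alpha-tubulin as loading probe. Detected by ECL. Blots representative of at least three independent experiments.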

SMILES | fold change (FC) (HNO 97 cell line [1]) | inhibition of growth at 100 µg/mL (A-375) | inhibition of growth at 100 µg/mL (A549) | inhibition of growth at 100 µg/mL (Huh-7) | inhibition of growth at 100 µg/mL (NCI-H460) | inhibition of growth at 100 µg/mL (HNO 97 cell line [3]) | fold change (FC) (HNO 97 cell line [4]) | Activity (MDA-MB-231) | fold change (FC) (HNO 97 cell line [6]) | fold change (FC) (HNO 97 cell line [8]) | inhibition of growth at 100 µg/mL (MCF7) | inhibition of growth at 100 µg/mL (HCT-116) | inhibition of growth at 100 µg/mL (MDA-MB-468 [9]) | inhibition of growth at 100 µg/mL (HeLa) | pIC50 (MDA-MB-468 [10]) | fold change (FC) (HNO 97 cell line [11]) | inhibition of growth at 100 µg/mL (SK-BR-3) | pIC50 (HNO 97 cell line [13]) | inhibition at 100 microg/mL [14] | inhibition of growth at 100 µg/mL (FaDu [15]) | other results
O=C(/C=C/c1ccc(Oc2ccc(Cl)nn2)cc1)c1ccc(OCc2ccc(Cl)cc2Cl)cc1 | 0.5 | 70.5% | 65% | 67.8% | 52.4% | 83.3% | 11.54 | Active | 8.7 | 9.79 | 54.4% | 75.1% | 84.2% | 55% | 4.67 | 0.66 | 60.9% | 4.95 | 50.7% | 81.6% | Activity (HNO 97 cell line [2]): 25.13%; Activity (HNO 97 cell line [5]): 8.57%; Activity (HNO 97 cell line [7]): 66.3%; pIC50 (FaDu [12]): 4.22; fold change (FC) (HNO 97 cell line [16]): 5.75
CC(=O)Nc1ccc(C(=O)/C=C/c2ccc(Oc3ccc(Cl)nn3)cc2)cc1 | – | 71.7% | 69.3% | 77.5% | 63.3% | 85.5% | – | Active | – | – | 75% | 54.5% | 89.7% | 62.9% | 4.09 | – | 71.3% | 4.67 | 70.2% | 86.5% | pIC50 (FaDu [12]): 4.51; inhibition [17]: Active
CC(=O)Nc1cccc(C(=O)/C=C/c2ccc(Oc3ccc(Cl)nn3)cc2)c1 | 0.43 | 73% | 71.5% | 70.8% | 69.6% | 83.7% | 18.26 | Active | 9.44 | 10.49 | 68.7% | 77.8% | 91.1% | 73.9% | 4.52 | 0.65 | 55.5% | 4.89 | 70% | 66.3% | inhibition [17]: Active; fold change (FC) (HNO 97 cell line [16]): 7.01
Nc1ccc(C(=O)/C=C/c2ccc(Oc3ccc(Cl)nn3)cc2)cc1 | 0.54 | 56.1% | 66.5% | 73.9% | 61.3% | 89.1% | 14.9 | Active | 7.55 | 9.76 | 67.9% | 66.9% | 95% | 82.3% | 4.94 | 0.59 | 77.5% | 4.91 | 68.1% | 86.7% | Activity (HNO 97 cell line [2]): 15.66%; Activity (HNO 97 cell line [5]): 1.05%; Activity (HNO 97 cell line [7]): 83.28%; pIC50 (FaDu [12]): 4.57; inhibition [17]: Active; fold change (FC) (HNO 97 cell line [16]): 3.9
